In brackets after ≈: the same amount, converted by molar mass. Activity calls are given as the source filed them. No cut-off for these calls is given here.
What was measured:
Enterococcus faecium [1] = assay: Antimicrobial activity against Enterococcus faecium assessed as inhibition of microbial growth at 45 uM after 24 hrs; format: functional, organism-based
Method in brief: (§1)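 Broth microdilution single-concentration read: overnight cultures diluted 1:1000, compound in DMF (≤2.0%) added, 37°C for 24 h, growth inhibition scored visually by lack of turbidity; triplicate. Gram-positives grown in TSB, Gram-negatives in LB.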

Staphylococcus aureus [2] = assay: Antimicrobial activity against Staphylococcus aureus assessed as inhibition of microbial growth at 45 uM after 24 hrs; format: functional, organism-based; method in brief: as §1
Klebsiella pneumoniae [3] = assay: Antimicrobial activity against Klebsiella pneumoniae assessed as inhibition of microbial growth at 45 uM after 24 hrs; format: functional, organism-based; method in brief: as §1
Acinetobacter baumannii [4] = assay: Antimicrobial activity against Acinetobacter baumannii assessed as inhibition of microbial growth at 45 uM after 24 hrs; format: functional, organism-based; method in brief: as §1
Pseudomonas aeruginosa [5] = assay: Antimicrobial activity against Pseudomonas aeruginosa assessed as inhibition of microbial growth at 45 uM after 24 hrs; format: functional, organism-based; method in brief: as §1
Enterobacter cloacae [6] = assay: Antimicrobial activity against Enterobacter cloacae assessed as inhibition of microbial growth at 45 uM after 24 hrs; format: functional, organism-based; method in brief: as §1
Enterococcus faecium [7] = assay: Antimicrobial activity against Enterococcus faecium assessed as inhibition of microbial growth after 24 hrs; format: functional
Method in brief: (§2)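 Broth microdilution against multidrug-resistant clinical ESKAPE isolates. Overnight cultures (TSB for Gram-positives, LB for Gram-negatives) diluted 1:1000 in fresh medium, compound in DMF (≤2.0% DMF) added at decreasing concentrations, 37°C.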

Staphylococcus aureus [8] = assay: Antimicrobial activity against Staphylococcus aureus assessed as inhibition of microbial growth after 24 hrs; format: functional; method in brief: as §2
Klebsiella pneumoniae [9] = assay: Antimicrobial activity against Klebsiella pneumoniae assessed as inhibition of microbial growth after 24 hrs; format: functional; method in brief: as §2
Acinetobacter baumannii [10] = assay: Antimicrobial activity against Acinetobacter baumannii assessed as inhibition of microbial growth after 24 hrs; format: functional; method in brief: as §2
Pseudomonas aeruginosa [11] = assay: Antimicrobial activity against Pseudomonas aeruginosa assessed as inhibition of microbial growth after 24 hrs; format: functional; method in brief: as §2
Enterobacter cloacae [12] = assay: Antimicrobial activity against Enterobacter cloacae assessed as inhibition of microbial growth after 24 hrs; format: functional; method in brief: as §2
Enterococcus faecium [13] = assay: Bactericidal activity against Enterococcus faecium after 24 hrs; format: functional
Klebsiella pneumoniae [14] = assay: Bactericidal activity against Klebsiella pneumoniae after 24 hrs; format: functional
Acinetobacter baumannii [15] = assay: Bactericidal activity against Acinetobacter baumannii after 24 hrs; format: functional
Pseudomonas aeruginosa [16] = assay: Bactericidal activity against Pseudomonas aeruginosa after 24 hrs; format: functional
Enterobacter cloacae [17] = assay: Bactericidal activity against Enterobacter cloacae after 24 hrs; format: functional
Staphylococcus aureus [18] = assay: Effect on bacterial density of methicillin-resistant Staphylococcus aureus at MIC measured over 2 hrs period by time kill assay; format: functional, organism-based
Staphylococcus aureus [19] = assay: Bactericidal activity against methicillin-resistant Staphylococcus aureus assessed as cell survival recovery at MIC measured after drug wash out after 120 mins by time kill assay; format: functional
Method in brief: (§3)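 MRSA from stationary phase was regrown 3 h in TSB and seeded at OD600 0.5. […] After 120 min, cells were centrifuged and washed, serially diluted and plated for CFU. Percent recovery is relative to no-drug controls.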

Staphylococcus aureus [20] = assay: Bactericidal activity against methicillin-resistant Staphylococcus aureus at MIC measured after drug wash out after 120 mins by time kill assay; format: functional; method in brief: as §3
Enterococcus faecium [21] = assay: Antibiofilm activity against Enterococcus faecium incubated for 24 hrs followed by biofilm resuspension in PBS and measured after 24 hrs; format: functional
Method in brief: (§4)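 Biofilms grown 24 h in 96-well plates from overnight cultures standardized to OD600 0.5 in fresh medium (human serum only for S. aureus; TSB for Gram-positives, LB for Gram-negatives). Medium then replaced with fresh medium containing a concentration range above and below MIC, 37°C overnight. After 24 h biofilm resuspended in PBS, serially diluted, plated in duplicate, CFU counted after 24 h at 37°C. Activity relative to untreated; three technical replicates; MBEC50 reported.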

Staphylococcus aureus [22] = assay: Antibiofilm activity against Staphylococcus aureus incubated for 24 hrs followed by biofilm resuspension in PBS and measured after 24 hrs; format: functional; method in brief: as §4
Klebsiella pneumoniae [23] = assay: Antibiofilm activity against Klebsiella pneumoniae incubated for 24 hrs followed by biofilm resuspension in PBS and measured after 24 hrs; format: functional; method in brief: as §4
Acinetobacter baumannii [24] = assay: Antibiofilm activity against Acinetobacter baumannii incubated for 24 hrs followed by biofilm resuspension in PBS and measured after 24 hrs; format: functional; method in brief: as §4
Pseudomonas aeruginosa [25] = assay: Antibiofilm activity against Pseudomonas aeruginosa incubated for 24 hrs followed by biofilm resuspension in PBS and measured after 24 hrs; format: functional; method in brief: as §4
Enterobacter cloacae [26] = assay: Antibiofilm activity against Enterobacter cloacae incubated for 24 hrs followed by biofilm resuspension in PBS and measured after 24 hrs; format: functional; method in brief: as §4
A549 = assay: Cytotoxicity against human A549 cells after 48 hrs by MTT assay; format: cell-based; conditions: A549, 48 h
Method in brief: (§5)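 A549 cells grown in F-12K with L-glutamine, 10% FBS, 1% penicillin-streptomycin, seeded at 1.0 × 10^5 ml−1, allowed to adhere 24 h (37°C, 5% CO2), then exposed to compound in 45% w/v (2-hydroxypropyl)-β-cyclodextrin vehicle for 48 h. MTT 4 h, formazan solubilized in DMSO, absorbance 540 nm. Percent recovery versus vehicle-only; IC50 derived; at least three independent experiments.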

[27] = Selectivity index, ratio of IC50 for human A549 cells to MIC for Enterococcus faecium
[28] = Selectivity index, ratio of IC50 for human A549 cells to MIC for Staphylococcus aureus
[29] = Selectivity index, ratio of IC50 for human A549 cells to MIC for Klebsiella pneumoniae
[30] = Selectivity index, ratio of IC50 for human A549 cells to MIC for Acinetobacter baumannii
[31] = Selectivity index, ratio of IC50 for human A549 cells to MIC for Pseudomonas aeruginosa
[32] = Selectivity index, ratio of IC50 for human A549 cells to MIC for Enterobacter cloacae
[33] = Cytotoxicity against human A549 cells assessed as cell viability recovery up to 100 uM after 48 hrs by MTT assay; format: cell-based; conditions: read-out: Activity; method in brief: as §5
[34] = Cytotoxicity against human A549 cells assessed as cell viability recovery at 225 uM after 48 hrs by MTT assay; format: cell-based; conditions: read-out: Activity; method in brief: as §5
[35] = Induction of hemolysis in human RBC at 10 uM incubated for 15 mins; format: cell-based, Erythrocyte; conditions: red blood cells, read-out: Activity
Method in brief: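 Human RBCs from whole blood, resuspended 20% v/v in HA buffer (NaCl, CaCl2), compound 10 μM, 15 min at 37°C. Centrifuged 5,500 g for 1 min, supernatant OD543 read. Percent hemolysis against DMF vehicle (0%) and 1.0% Triton X-100 (100%); triplicate.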

Enterococcus faecium [36] = assay: Induction of spontaneous mutation in Enterococcus faecium at 2 to 10 MIC; format: functional, organism-based
Staphylococcus aureus [37] = assay: Induction of spontaneous mutation in Staphylococcus aureus at 2 to 10 MIC; format: functional, organism-based
Klebsiella pneumoniae [38] = assay: Induction of spontaneous mutation in Klebsiella pneumoniae at 2 to 10 MIC; format: functional, organism-based
Acinetobacter baumannii [39] = assay: Induction of spontaneous mutation in Acinetobacter baumannii at 2 to 10 MIC; format: functional, organism-based
Pseudomonas aeruginosa [40] = assay: Induction of spontaneous mutation in Pseudomonas aeruginosa at 2 to 10 MIC; format: functional, organism-based; conditions: 2 to 10 x MIC
Enterobacter cloacae [41] = assay: Induction of spontaneous mutation in Enterobacter cloacae at 2 to 10 MIC; format: functional, organism-based
Staphylococcus aureus [42] = assay: Ratio of MIC for Staphylococcus aureus measured after 8 cycle passage to MIC for wild type Staphylococcus aureus; format: functional
Klebsiella pneumoniae [43] = assay: Ratio of MIC for Klebsiella pneumoniae measured after 8 cycle passage to MIC for wild type Klebsiella pneumoniae; format: functional
Acinetobacter baumannii [44] = assay: Ratio of MIC for Acinetobacter baumannii measured after 8 cycle passage to MIC for wild type Acinetobacter baumannii; format: functional
Enterobacter cloacae [45] = assay: Ratio of MIC for Enterobacter cloacae measured after 8 cycle passage to MIC for wild type Enterobacter cloacae; format: functional
Staphylococcus aureus [46] = assay: Antimicrobial activity against Staphylococcus aureus USA300 strain FPR3757 infected in mouse model of lethal peritonitis assessed as mouse survival at 2 uM, im dosed 1 hr post infection and measured after 5 days post infection; format: functional, organism-based
Method in brief: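 Mice, six per group, infected i.p. with 1 × 10^8 CFU ml−1 S. aureus USA300 FPR3757 in PBS with 5% mucin. Compound given i.m. at 2 μM 1 h later; vehicle 45% w/v (2-hydroxypropyl)-β-cyclodextrin in water i.v.; vancomycin i.v. as control. Monitored twice daily for 5 days, pre-moribund animals euthanized. Survival compared by log-rank test.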

Pseudomonas aeruginosa [47] = assay: Antimicrobial activity against Pseudomonas aeruginosa assessed as inhibition of microbial growth at 100 uM after 24 hrs; format: functional, organism-based; method in brief: as §1

CCCC[C@H]1CN(CCCC[C@H]2CNC(=N)N2CCc2cccc(C(F)(F)F)c2)C(=N)N1CCCCC1CCCCC1
growth inhibition (GI) (Enterococcus faecium [1]): Active | growth inhibition (GI) (Staphylococcus aureus [2]): Active | growth inhibition (GI) (Klebsiella pneumoniae [3]): Active | growth inhibition (GI) (Acinetobacter baumannii [4]): Active | growth inhibition (GI) (Pseudomonas aeruginosa [5]): Active | growth inhibition (GI) (Enterobacter cloacae [6]): Active | MIC (Enterococcus faecium [7]): 1.5 µM | MIC (Staphylococcus aureus [8]): 1.5 µM | MIC (Klebsiella pneumoniae [9]): 1.5 µM | MIC (Acinetobacter baumannii [10]): 1.5 µM | MIC (Pseudomonas aeruginosa [11]): 1.5 µM | MIC (Enterobacter cloacae [12]): 1.5 µM | MBC90 (Enterococcus faecium [13]): 1.7 µM (≈ 1 µg/mL) | MBC90 (Klebsiella pneumoniae [14]): 4 µM (≈ 2.36 µg/mL) | MBC90 (Acinetobacter baumannii [15]): 2.8 µM (≈ 1.65 µg/mL) | MBC90 (Pseudomonas aeruginosa [16]): 2.3 µM (≈ 1.36 µg/mL) | MBC90 (Enterobacter cloacae [17]): 4.1 µM (≈ 2.42 µg/mL) | Activity (Staphylococcus aureus [18]): inactive | Survival (Staphylococcus aureus [19]): 0.2% | fold change (FC) (Staphylococcus aureus [20]): 2.5 | MBEC50 (Enterococcus faecium [21]): 29 µM | MBEC50 (Staphylococcus aureus [22]): 2.2 µM | MBEC50 (Klebsiella pneumoniae [23]): 4.7 µM | MBEC50 (Acinetobacter baumannii [24]): 16 µM | MBEC50 (Pseudomonas aeruginosa [25]): 31 µM | MBEC50 (Enterobacter cloacae [26]): 13 µM | IC50 (A549): 125 µM | Selectivity Index [27]: 82 | Selectivity Index [28]: 82 | Selectivity Index [29]: 82 | Selectivity Index [30]: 82 | Selectivity Index [31]: 82 | Selectivity Index [32]: 82 | viability at 48 h [33]: > 65% | viability at 48 h, 225 µM [34]: > 50% | hemolysis at 0.25 h, 10 µM [35]: 0.34% | Activity (Enterococcus faecium [36]): inactive | Activity (Staphylococcus aureus [37]): inactive | Activity (Klebsiella pneumoniae [38]): inactive | Activity (Acinetobacter baumannii [39]): inactive | Activity (Pseudomonas aeruginosa [40]): inactive | Activity (Enterobacter cloacae [41]): inactive | Ratio (Staphylococcus aureus [42]): 2 | Ratio (Klebsiella pneumoniae [43]): <=8 | Ratio (Acinetobacter baumannii [44]): <=8 | Ratio (Enterobacter cloacae [45]): <=8 | Activity (Staphylococcus aureus [46]): Active

COC(=O)[C@H]1[C@H]2C[C@@H]3c4[nH]c5cc(OC)ccc5c4CCN3C[C@H]2C[C@@H](OC(=O)c2cc(OC)c(OC)c(OC)c2)[C@@H]1OC
growth inhibition (GI) (Pseudomonas aeruginosa [47]): inactive

CCCCCCCN1C(=N)N(CCCC[C@H]2CNC(=N)N2CCC23CC4CC(CC(C4)C2)C3)C[C@H]1Cc1cccc2ccccc12
growth inhibition (GI) (Enterococcus faecium [1]): Active | growth inhibition (GI) (Staphylococcus aureus [2]): Active | growth inhibition (GI) (Klebsiella pneumoniae [3]): Active | growth inhibition (GI) (Acinetobacter baumannii [4]): Active | growth inhibition (GI) (Pseudomonas aeruginosa [5]): Active | growth inhibition (GI) (Enterobacter cloacae [6]): Active

CN[C@H](CC(C)C)C(=O)N[C@H]1C(=O)N[C@@H](CC(N)=O)C(=O)N[C@H]2C(=O)N[C@H]3C(=O)N[C@H](C(=O)N[C@H](C(=O)O)c4cc(O)cc(O)c4-c4cc3ccc4O)[C@H](O)c3ccc(c(Cl)c3)Oc3cc2cc(c3O[C@@H]2O[C@H](CO)[C@@H](O)[C@H](O)[C@H]2O[C@H]2C[C@](C)(N)[C@H](O)[C@H](C)O2)Oc2ccc(cc2Cl)[C@H]1O [VANCOMYCIN]
Ratio (Staphylococcus aureus [42]): 128 | Ratio (Klebsiella pneumoniae [43]): <=128 | Ratio (Acinetobacter baumannii [44]): <=128 | Ratio (Enterobacter cloacae [45]): <=128
